Key:
HPNE = assay: MTT proliferation assay, HPNE cells; type: cell-based; conditions: Homo sapiens, 24 h; for IC20: read-out: Approx. IC20; for IC50: read-out: Approx. IC50
Procedure, shortened: (§1)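 Cells were seeded at 4 × 10^3/well in 96-well plates and dosed 24 h later with graded concentrations of test compound for 24 h, with DMSO solvent control. Proliferation was read by modified MTT assay and approximate IC20/IC50 reported; triplicates, three independent experiments. Culture media, all at 37°C/5% CO2, were: BxPC-3 and Capan-2 RPMI/10% FBS; MIA PaCa-2 high-glucose DMEM/10% FBS/5% horse serum; PANC-1 DMEM/10% FBS; HPNE HPNE base medium/5% FBS/EGF.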

MIA PaCa-2 = assay: MTT proliferation assay, MIA PaCa-2 cells; type: cell-based; conditions: Homo sapiens, MIA PaCa-2, 24 h; for IC20: read-out: Approx. IC20; for IC50: read-out: Approx. IC50
Procedure, shortened: as §1

Capan-2 [1] = assay: MTT proliferation assay, Capan-2 cells; type: cell-based; conditions: Homo sapiens, Capan-2, 24 h; for IC20: read-out: Approx. IC20; for IC50: read-out: Approx. IC50
Procedure, shortened: as §1

BxPC-3 = assay: MTT proliferation assay, BxPC-3 cells; type: cell-based; conditions: Homo sapiens, BXPC-3, 24 h; for IC20: read-out: Approx. IC20; for IC50: read-out: Approx. IC50
Procedure, shortened: as §1

PANC-1 = assay: MTT proliferation assay, PANC-1 cells; type: cell-based; conditions: Homo sapiens, PANC-1, 24 h; for IC20: read-out: Approx. IC20; for IC50: read-out: Approx. IC50
Procedure, shortened: as §1

Capan-2 [2] = assay: Annexin V apoptosis assay, Capan-2; type: cell-based, human; conditions: 24h, Nx 50 μg/mL, GEM 0.5 μM, alone or in combination
p50 = assay: Immunoblot analysis of p50; type: cell-based, human; conditions: MIA PaCa-2; 24h; GEM 0.5 μM alone or with Nx 20 μg/mL
Procedure, shortened: (§2)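 MIA PaCa-2 cells were exposed for 24 h to medium alone, test extract (20 μg/mL), nucleoside drug (0.5 μM), or both. They were lysed in 2x SDS buffer with protease and phosphatase inhibitors, run on 10% SDS-PAGE and transferred to nitrocellulose. Blocking was 1 h at RT in 5% milk or 5% BSA/TBST, primary antibody 2 h at RT, then HRP secondary 1 h. Detection was ECL; blots are representative of three independent experiments.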

[3] = test system: GEM-resistant Capan-2 (GRC) cells; assay: Proliferation assay, GEM-resistant Capan-2; type: cell-based, human; conditions: 24h
Procedure, shortened: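 The resistant Capan-2 line was derived by stepwise nucleoside drug exposure: 5 μM for 4 days, 5 μM for 1 week, 7.5 μM for 1 week, each followed by drug-free recovery, then 10 μM for 4 months. It was kept in RPMI/10% FBS plus drug. Resistant and parental cells were treated with graded doses for 24 h, and proliferation was read by MTT; triplicates, three independent experiments.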

phospho-p65 (pp65) = assay: Immunoblot analysis of pp65; type: cell-based, human; conditions: MIA PaCa-2; 24h; GEM 0.5 μM alone or with Nx 20 μg/mL
[4] = test system: GEM-resistant BxPC-3 (GRB) cells; assay: Proliferation assay, GEM-resistant BxPC-3; type: cell-based, human; conditions: 24h
p105 = assay: Immunoblot analysis of p105; type: cell-based, human; conditions: MIA PaCa-2; 24h; GEM 0.5 μM alone or with Nx 20 μg/mL
Procedure, shortened: as §2

| SMILES | IC20 (HPNE) [µg/mL] | IC50 (HPNE) [µg/mL] | IC20 (MIA PaCa-2) [µg/mL] | IC50 (MIA PaCa-2) [µg/mL] | IC20 (Capan-2 [1]) [µg/mL] | IC50 (Capan-2 [1]) [µg/mL] | IC20 (BxPC-3) [µg/mL] | IC50 (BxPC-3) [µg/mL] | IC20 (PANC-1) [µg/mL] | IC50 (PANC-1) [µg/mL] | apoptosis induction (Annexin V) (Capan-2 [2]) | levels of p50 (p50) | proliferation of GRC cells compared to WT parental Capan-2 [3] | levels of pp65 (phospho-p65 (pp65)) | proliferation of GRB cells compared to WT parental BxPC-3 [4] | levels of p105 (p105) |
| --- | --- | --- | --- | --- | --- | --- | --- | --- | --- | --- | --- | --- | --- | --- | --- | --- |
| CCCCC[N+]12CCc3cc4c(cc3C1Cc1ccc(OC)c(OC)c1C2)OCO4.[Cl-] (centres unmarked) [Ber 2-4, 9,10-dimethoxy-7-pentyl-5,6,7,8,13,13a-hexahydro-[1,3]dioxolo[4,5-g]isoquinolino[3,2-a]isoquinolin-7-ium chloride] | ~25 | ~75 | ~10 | ~30 | ~5 | ~75 | ~5 | ~25 | ~1 | ~5 | – | – | – | – | – | – |
| COc1ccc2c(c1OC)C[N+]1(Cc3ccc(Br)cc3)CCc3cc4c(cc3C1C2)OCO4.[Br-] (centres unmarked) [Ber 2-8, 7-(4-bromobenzyl)-9,10-dimethoxy-5,6,7,8,13,13a-hexahydro-[1,3]dioxolo[4,5-g]isoquinolino[3,2-a]isoquinolin-7-ium bromide] | ~25 | ~50 | ~5 | ~20 | – | – | – | – | ~5 | ~50 | – | – | – | – | – | – |
| COc1ccc2cc3[n+](cc2c1OC)CCc1cc2c(cc1-3)OCO2 [Berberine] | ~5 | ~75 | ~5 | ~25 | ~5 | ~75 | ~5 | ~25 | ~2.5 | ~50 | – | – | – | – | – | – |
| Nc1ccn([C@@H]2O[C@H](CO)[C@@H](O)C2(F)F)c(=O)n1 [GEM, gemcitabine] | – | – | – | – | – | – | – | – | – | – | did not observe Annexin positive cells | induced | significantly higher level of tolerance | induced | significantly higher level of tolerance | induced |

Reference: article PMC5800424 (Molecular carcinogenesis, 2016)
